Results reported in ChEMBL document CHEMBL3576819, “Design, synthesis, biological evaluation and molecular docking studies of phenylpropanoid derivatives as potent anti-hepatitis B virus agents” (Eur J Med Chem, 2015).

Assays:
[1] = Cytotoxicity against human HepG2.2.15 cells assessed as cell death after 9 days by MTT assay; format: cell-based, HepG2 2.2.15
In short: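 HepG2.2.15 cells (MEM, 10% FBS, 380 µg/ml G418, 37 °C, 5% CO2) seeded at 1×10^5 cells/ml, cultured 24 h, then exposed to various drug concentrations; drug-containing medium renewed every 3 d. OD read at 450 nm after 9 days; percent cell death calculated; CC50 = concentration killing 50% of cells. Means of at least two experiments.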

Hepatitis B virus [2] = test: Antiviral activity against Hepatitis B virus infected in human HepG2.2.15 cells assessed as inhibition of HBsAg secretion by ELISA; format: functional, organism-based; settings: HepG2 2.2.15
In short: (§1)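 HepG2.2.15 cells (MEM, 10% FBS, 380 µg/ml G418) seeded at 1×10^5 cells/ml, held 24 h at 37 °C, then treated with various drug concentrations; medium with drug renewed every 3 d for up to 9 d. Culture medium sampled on days 3, 6 and 9, stored at -20 °C, and assayed for secreted antigen. Lamivudine as positive control; IC50 = 50% inhibition of secretion; means of at least two experiments.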

[3] = Selectivity index, ratio of CC50 for human HepG2.2.15 cells to IC50 for Hepatitis B virus infected in human HepG2.2.15 cells assessed as inhibition of HBsAg secretion; format: functional
In short: (§2)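 Selectivity index computed as CC50/IC50, with CC50 from cell death of HepG2.2.15 cells after 9 days of treatment (OD 450 nm) and IC50 from 50% inhibition of HBeAg or HBsAg secretion in the same cells; medium with drug renewed every 3 d.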

Hepatitis B virus [4] = test: Antiviral activity against Hepatitis B virus infected in human HepG2.2.15 cells assessed as inhibition of HBeAg secretion by ELISA; format: functional, organism-based; settings: HepG2 2.2.15; in short: as §1
[5] = Selectivity index, ratio of CC50 for human HepG2.2.15 cells to IC50 for Hepatitis B virus infected in human HepG2.2.15 cells assessed as inhibition of HBeAg secretion; format: functional; in short: as §2

Work on `COc1cc(C=O)cc2c1OCO2` yielded a CC50 at 216 h [1] of 1080 µM.
In the case of `O/N=C/c1ccccn1`, the IC50 (Hepatitis B virus [2]) is reported as 387 µM, the “Ratio CC50/IC50” value [3] is reported as 1.04 and the IC50 (Hepatitis B virus [4]) is reported as 469 µM. The CC50 at 216 h [1] was 402 µM and the “Ratio CC50/IC50” value [5] was 0.86.
In the case of `COc1cc(/C=C/C(=O)O)cc(OC)c1OC` [SINAPIC ACID METHYL ETHER], the IC50 (Hepatitis B virus [2]) is reported as over 600 µM, the “Ratio CC50/IC50” value [3] is reported as under 1.39 and the IC50 (Hepatitis B virus [4]) is reported as over 600 µM. For the same compound, the CC50 at 216 h [1] was 834 µM and the “Ratio CC50/IC50” value [5] was under 1.39.
With `O=C(O)/C=C/c1ccc2c(c1)OCO2` the IC50 (Hepatitis B virus [2]) was 433 µM, the “Ratio CC50/IC50” value [3] was 1.16 and the IC50 (Hepatitis B virus [4]) was 526 µM. For the same compound, the CC50 at 216 h [1] was 503 µM and the “Ratio CC50/IC50” value [5] was 0.96.
For `O/N=C/c1cccs1` [2-THIOPHENECARBOXALDEHYDE OXIME], the IC50 (Hepatitis B virus [2]) was 354 µM, the “Ratio CC50/IC50” value [3] was 1.59 and the IC50 (Hepatitis B virus [4]) was 431 µM. For the same compound, the CC50 at 216 h [1] was 562 µM and the “Ratio CC50/IC50” value [5] was 1.3.
For `O/N=C/c1ccco1`, the IC50 (Hepatitis B virus [2]) was 480 µM, the “Ratio CC50/IC50” value [3] was 1.01 and the IC50 (Hepatitis B virus [4]) was 519 µM. The CC50 at 216 h [1] was 475 µM and the “Ratio CC50/IC50” value [5] was 0.91.
For `COc1ccc(/C=C/C(=O)O)cc1OC` [O,O'-DIMETHYLCAFFEIC ACID], the IC50 (Hepatitis B virus [2]) was over 600 µM, the “Ratio CC50/IC50” value [3] was under 0.89 and the IC50 (Hepatitis B virus [4]) was over 600 µM. The CC50 at 216 h [1] was 535 µM and the “Ratio CC50/IC50” value [5] was under 0.89.
Work on `COc1ccc(C=O)cc1OC` [3,4-DIMETHOXYBENZALDEHYDE] yielded a CC50 at 216 h [1] of over 1500 µM.
In the case of `O=Cc1ccc2c(c1)OCO2` [PIPERONAL], the CC50 at 216 h [1] is reported as 1290 µM.
With `COc1cc(/C=C/C(=O)O)cc2c1OCO2` the IC50 (Hepatitis B virus [2]) was 411 µM, the “Ratio CC50/IC50” value [3] was 1.62 and the IC50 (Hepatitis B virus [4]) was 477 µM. The CC50 at 216 h [1] was 667 µM and the “Ratio CC50/IC50” value [5] was 1.4.
In the case of `COc1cc(C=O)cc(OC)c1OC`, the CC50 at 216 h [1] is reported as over 1500 µM.
